What all share (type): functional
One assay deals with K562. Nature of the assay: Concentration required to inhibit growth of K562 cells by 50% after 96h of treatment. The note with it: Homo sapiens, K562, 96 h. Summed up:
(§1)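 Cells (1 × 10⁵) were plated in 6-well dishes. Test agents were added 24 h later at five concentrations over a 2-log span (1–100 µM) and left on continuously for 96 h. Viable cells were counted by trypan blue exclusion on a hemacytometer and expressed as a percentage of DMSO-treated wells. GI50 was read from dose–response curves of % cells versus concentration.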

In a further assay the test system is BT-20. The assay is described as follows: Concentration required to inhibit growth of BT20 cells by 50% after 96h of treatment. As to conditions: Homo sapiens, BT-20, 96 h. Summed up: as §1
In the next assay the test system is NCI-H157. Nature of the assay: Concentration required to inhibit growth of H157 cells by 50% after 96h of treatment. The note with it: Homo sapiens, NCI-H157, 96 h. Put shortly: as §1
The next assay relates to DU-145. Nature of the assay: Concentration required to inhibit growth of DU145 cells by 50% after 96h of treatment. As to conditions: Homo sapiens, DU-145, 96 h. Summed up: as §1
A further assay deals with DLD-1. The assay is described as follows: Concentration required to inhibit growth of DLD-1 cells by 50% after 96h of treatment. As to conditions: Homo sapiens, DLD-1, 96 h. Put shortly: as §1

The structures appear in SMILES notation.

Regarding `COc1ccc(NS(=O)(=O)c2cc3cccc(Br)c3oc2=O)cc1`, the 50% growth inhibitory concentration (GI50) – broadly, the concentration giving 50% growth inhibition – in the assay with K562 came to 14 µM; with BT-20, 16 µM; in the assay on NCI-H157, 18 µM; in the assay with DU-145, 15 µM; with DLD-1, 20 µM.
Turning to `CCOc1cccc2cc(S(=O)(=O)Nc3ccc(F)c(N)c3)c(=O)oc12`, the GI50 in the assay with K562 was 42 µM; in the assay on BT-20, 54 µM; in the assay with NCI-H157, 72 µM; with DU-145, 48 µM; in the assay on DLD-1 it was 80 µM.
`COc1ccc(NS(=O)(=O)c2cc3cc(Cl)ccc3oc2=O)cc1O`: the GI50 came to 51 µM in the assay on K562; 65 µM in the assay with BT-20; 76 µM in the assay on NCI-H157; 42 µM in the assay with DU-145; 82 µM in the assay on DLD-1.
With `COc1ccc2oc(=O)c(S(=O)(=O)Nc3ccc(Br)cc3)cc2c1`, the GI50 with K562 amounted to 27 µM; in the assay with BT-20 it was 18 µM; with NCI-H157, 32 µM; with DU-145 it was 25 µM; in the assay with DLD-1 it was 38 µM.
In the same order, the values of `O=c1oc2c(Br)cccc2cc1S(=O)(=O)Nc1ccc(Br)cc1` are 16 µM, 12 µM, 15 µM, 12 µM and 14 µM.
For `COc1ccc(NS(=O)(=O)c2cc3cc(Cl)ccc3oc2=O)cc1`, the GI50 in the assay with K562 was found to be 23 µM; with BT-20, 27 µM; in the assay on NCI-H157, 28 µM; with DU-145, 22 µM; in the assay on DLD-1, 32 µM.
Regarding `CCOc1cccc2cc(S(=O)(=O)Nc3ccc(Br)cc3)c(=O)oc12`, the GI50 in the assay on K562 was found to be 58 µM; with BT-20, 64 µM; with NCI-H157, 74 µM; in the assay with DU-145, 52 µM; in the assay with DLD-1, 85 µM.
For `COc1ccc2oc(=O)c(S(=O)(=O)Nc3ccc(F)c(N)c3)cc2c1`, in that order: 44 µM, 68 µM, 78 µM, 56 µM and 92 µM.
In the same order, the values of `O=c1oc2c(Cl)cccc2cc1S(=O)(=O)Nc1ccc(Br)cc1` are 11 µM, 17 µM, 16 µM, 14 µM and 18 µM.
With `CCOc1cccc2cc(S(=O)(=O)Nc3ccc(OC)cc3)c(=O)oc12`, the concentration for 50% growth inhibition (GI50) in the assay on K562 was found to be 48 µM; with BT-20, 52 µM; in the assay on NCI-H157 it was 74 µM; in the assay with DU-145, 57 µM; in the assay with DLD-1 it was 78 µM.

For the origin of these results see ChEMBL document CHEMBL1137141, “Synthesis of new coumarin 3-(N-aryl) sulfonamides and their anticancer activity” (2004).
